PKD1 inh: inhibitors of human PKD1 kinase; 0.056% of 200,000 active; Q15139; PKD1 kinase fluorescence polarization assay; inhibition, % (test concentration not listed)
GSH bead fluor: compound fluoresces at 488/530 nm on GSH beads; GSH beads flow cytometry, compound fluorescence 488/530 nm; active compounds read high; fluorescence (KMESF) at 10 µM; 0.25% of 190,000 active; in the data active = fluorescence above about 89;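 note: glutathione beads carrying GST-tagged Bcl family fusion proteins plus one bare bead set; values are compound well signal with DMSO vehicle wells as background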
ABCB1 inh: blocks JC-1 efflux by human ABCB1 transporter. P08183. CCRF-Adr cells, flow cytometry. inhibition, % at 6.6 µM. 0.067% of 190,000 active; in the data active = inhibition above about 40%;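 note: 0% = vehicle and 100% = reference inhibitor; higher value means more JC-1 retained so stronger ABCB1 efflux block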
L major viab: inhibitors of Leishmania major promastigote growth; Leishmania major promastigotes, resazurin fluorescence viability; 9% of 200,000 active; inhibition, % at 10 µM;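 note: promastigotes grown with compound for 44 hours at 28 °C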
Avidin bead fluor: avidin bead compound fluorescence profile. 0.38% of 220,000 active. AID 1775. Avidin beads, compound fluorescence 488/530 nm, flow cytometry; active compounds read high. fluorescence (KMESF) at 10 µM; in the data active = fluorescence above about 47
ABCG2 block: inhibitors of human ABCG2 transporter, ABCB1 counter-screen. AID 1325. inhibition, % at 6.6 µM. IgMXP3 cells, JC-1 efflux, flow cytometry. 0.1% of 190,000 active;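 active = inhibition above 80%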;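 note: 0% = DMSO and 100% = nicardipine control wells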
Target sequence (Q9UNQ0 whole entry, looked up): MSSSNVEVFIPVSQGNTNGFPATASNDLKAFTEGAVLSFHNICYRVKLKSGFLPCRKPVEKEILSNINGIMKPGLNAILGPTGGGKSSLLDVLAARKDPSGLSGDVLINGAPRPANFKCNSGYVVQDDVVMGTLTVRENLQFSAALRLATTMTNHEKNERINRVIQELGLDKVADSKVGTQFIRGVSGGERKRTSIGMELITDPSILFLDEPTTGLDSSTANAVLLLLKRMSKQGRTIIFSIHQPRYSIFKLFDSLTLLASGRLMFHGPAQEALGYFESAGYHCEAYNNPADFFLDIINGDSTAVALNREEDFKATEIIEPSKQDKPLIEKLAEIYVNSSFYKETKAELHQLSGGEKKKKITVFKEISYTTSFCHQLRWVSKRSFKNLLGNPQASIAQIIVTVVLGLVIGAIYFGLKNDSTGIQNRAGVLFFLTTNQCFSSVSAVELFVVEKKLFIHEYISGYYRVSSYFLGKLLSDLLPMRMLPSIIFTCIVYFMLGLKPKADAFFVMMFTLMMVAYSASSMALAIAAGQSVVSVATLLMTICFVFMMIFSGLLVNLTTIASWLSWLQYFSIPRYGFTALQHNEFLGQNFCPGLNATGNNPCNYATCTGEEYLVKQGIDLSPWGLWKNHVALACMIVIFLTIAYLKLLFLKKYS
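Incubation: cells with compound and JC-1, 10 min at 25 °C, rotating, no wash / Test system: IgMXP3 (ABCG2) plus far-red-tagged CCRF-Adr (ABCB1) cells / Compound dosing: one concentration, 6.6 µM final / Also added: JC-1 fluorescent substrate / Evaluation: efflux inhibition in percent versus controls / Detection: flow cytometry, 530 nm JC-1 signal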
Active calls of the source: *; . = no result shown. Many of the other results were omitted from the sample, so hits are more common in it than they were. Cut-off read from the data, not from the text of the source, unless noted: active = inhibition above about 50%; inactive = the rest.

SMILES	PKD1 inh	GSH bead fluor	ABCB1 inh	L major viab	Avidin bead fluor	ABCG2 block
CCOC(=O)N1CCN(C(=S)NC(=O)c2ccnn2C)CC1	-2	18	0	-4	14	-3
CC(C)=CCN1CCN(CCC2=C(C)CCCC2(C)C)CC1CCO (centres undefined)	8	8	1	80*	2	2
Cc1ccc(-n2ncc(C(=O)Nc3cc(Cl)cc(Cl)c3)c2C2CCNCC2)cc1C	-4	11	1	101*	14	12
O=C(CN1CCCCC1)Nc1ccc(S(=O)(=O)N2CCOCC2)cc1	-2	6	0	97*	5	0
CN(C)CCCNS(=O)(=O)c1ccc(N2CCC(c3ccc(Cl)cc3)=N2)cc1	-2	10	0	100*	7	-1
CCOc1ccccc1NC(=O)C1CC(=O)n2ncnc2N1 (centres undefined)	-7	67	1	-3	8	1
COc1ccc(CN=Cc2[nH]c3ccc(Br)c(Cl)c3c2O)cc1	-5	48	0	99*	9	2
CC1=NNC(=O)/C1=C\c1cn(-c2ccccc2)nc1-c1ccccc1	-1	11	0	100*	10	1
CCOC(=O)c1c(NC(=O)CSc2nnc(-c3c[nH]c4ccccc34)n2C)sc2c1CCCC2	-3	16	1	51*	3	7
c1cc(CNC23CC4CC(CC(C4)C2)C3)ccn1	9	12	1	84*	13	3
O=C(OC1C2CCC1C1CN(CCc3ccccc3)CC12)c1ccccc1 (centres undefined)	-9	11	0	51*	7	-2
CCn1c(=O)cc(C(=O)OC)sc1=Nc1ccc(F)c(F)c1	-3	12	0	86*	5	1
CCOC(=O)/C=C1\SCC(=O)N1CC(=O)Nc1cccc(F)c1	-6	10	0	10	9	-1
Fc1ccc2c(c1)/C(=N/Nc1ccccn1)CCS2	-3	24	0	55*	17	1
CCOC(=O)C1(CC2CCCCO2)CCN(Cc2nccn2-c2cccc(C)c2)CC1 (centres undefined)	1	10	2	53*	3	2
COc1ccccc1N1CCN(C(CNS(C)(=O)=O)c2cccnc2)CC1 (centres undefined)	1	38	0	17	25	2
Fc1ccc(CNc2nc(-c3ccccc3)nc3ccccc23)cc1	-3	16	1	69*	9	7
COc1cc2nc(C3CCC3)nc(N3CCN(c4ccccn4)CC3)c2cc1OC	-8	8	2	54*	3	-1
CCOc1ccc2nc(NC(=O)C3CCN(S(=O)(=O)c4cnc[nH]4)CC3)sc2c1	8	23	0	2	4	-1
COc1ccc(C(=O)NCCCc2nc3ccccc3n2Cc2ccccc2C)cc1OC	-16	19	8	77*	.	8
CCOC(=O)C1=C(CN2CCOCC2)NC(=O)NC1c1cccc([N+](=O)[O-])c1 (centres undefined)	4	14	0	-5	.	1
O=C(NC(=S)Nc1ccc(S(=O)(=O)NC2CCCCC2)cc1)c1cccs1	-1	13	0	15	15	0
COCCn1c(SCC(=O)Nc2ccccc2)nc2c(oc3ccccc32)c1=O	-1	15	2	0	8	34
CCn1nc([N+](=O)[O-])c2c(-c3nc4ccccc4o3)c(N)n(CCCOC)c2c1=O	3	9	0	-3	11	3
C=CCN(CC=C)CCCOc1ccc(Br)cc1Cl	6	14	2	51*	10	23
O=C(Nc1c(F)cccc1F)c1cnc(N2CCN(c3ccccn3)CC2)c2ccccc12	1	39	8	79*	11	32
